Published values from different studies.
Protocols differ between the studies behind these lines.
Target: Calcium/calmodulin-dependent protein kinase type 1G (CAMK1G, Homo sapiens, UniProt Q96NX5)

C[C@@H]1CCN(c2nccc(-c3cnn4ncccc34)n2)C1
remaining binding (binding; 1 µM): 91%

O=C(NCC1CCOCC1)c1n[nH]cc1NC(=O)c1c(F)cccc1F
remaining binding (binding, competition with immobilised ligand; 1 µM): 96%

Cn1nc(C(=O)NCc2ccc(C(=O)O)cc2)cc1-c1ccc2[nH]ccc2c1
remaining binding (cell-free assay, competition with immobilised ligand; 0.1 µM): 89%

CN(C)c1nccc(-c2cnn3ncccc23)n1
remaining binding (binding, competition with immobilised ligand; 1 µM): 92%

O=C(c1ccc(Nc2ncc(Cl)c(-c3ccc(Cl)s3)n2)cc1)N1CCC(N2CCCC2)CC1
remaining binding (binding, competition with immobilised ligand; 1 µM): 80%

COc1cnc(Nc2cccc(S(N)(=O)=O)c2)nc1N1CCN(c2ccccc2)CC1
remaining binding (binding, competition with immobilised ligand; 1 µM): 86%

O=C(NCCCN1CCOCC1)c1ccc(Nc2ncc(Cl)c(-c3ccc(Cl)s3)n2)cc1
remaining binding (binding, competition with immobilised ligand; 1 µM): 74%

O=C(N1CCS(=O)(=O)CC1)N1C[C@H](c2ccc(OC(F)(F)F)cc2)C[C@H](c2nc(C3CC3)no2)C1
remaining binding (cell-free assay, competition with immobilised ligand; 1 µM): 100%

COc1ncc2cc3ccccc3nc2c1C#N
remaining binding (cell-free assay, competition with immobilised ligand; 5 µM): 89%

O=C(NC[C@@H]1[C@H]2CN(C(=O)OCc3cc(C(F)(F)F)cc(C(F)(F)F)c3)C[C@@H]12)c1ccc2[nH]nnc2c1
remaining binding (cell-free assay, competition with immobilised ligand; 1 µM): 100%

CN(C)c1nccc(-c2cnc3ncccn23)n1
remaining binding (binding; 1 µM): 100%

C[C@@]1(Cc2ccc(C#N)cc2)C(=O)N(c2cc(Cl)cc(Cl)c2)c2ncc(C(=O)NC3(c4nc(C5CCC5)no4)CC3)n21
remaining binding (cell-free assay, competition with immobilised ligand; 1 µM): 100%

O=C(NCCCN1CCOCC1)c1ccc(Nc2nccc(-c3cc4ccccc4s3)n2)cc1
remaining binding (binding, competition with immobilised ligand; 1 µM): 98%

CCN1CCN(Cc2ccc(C(=O)Nc3ccc(C)c(Oc4ccc5c(c4)CC(=O)N5)c3)cc2C(F)(F)F)CC1
remaining binding (binding, competition with immobilised ligand; 1 µM): 94%

COc1ccc2cc(OCC3(C(=O)O)CN(C(=O)c4ccc(F)cc4)C3)ccc2c1
remaining binding (cell-free assay, competition with immobilised ligand; 1 µM): 100%

C[C@@H](c1ccc(-n2cnc3c(N)ncnc32)cc1)N1CCc2nn(C)c(Cc3ccccc3)c2C1=O
remaining binding (binding, competition with immobilised ligand; 0.1 µM): 95%

F[C@@H]1CCN(c2nccc(-c3cnn4ncccc34)n2)C1
remaining binding (binding; 1 µM): 100%

C=CC(=O)N1CCC(C(=O)NCC(=O)N2CCN(c3nc(-c4cnc(N)nc4C(F)F)nc(N4CCOCC4)n3)CC2)CC1
remaining binding (binding, competition with immobilised ligand; 1 µM): 100%

N[C@@H]1CCN(c2nccc(-c3cnn4ncccc34)n2)C1
remaining binding (binding; 1 µM): 100%

COCCOc1nc(-c2ccc(Cl)nc2)nc2c1CN(C(=O)c1ncn3ccccc13)CC2
remaining binding (cell-free assay, competition with immobilised ligand; 0.1 µM): 100%

CN(C)c1ncc(F)c(-c2cnn3ncccc23)n1
remaining binding (binding, competition with immobilised ligand; 1 µM): 96%

CCC(=N\O)/C(C)=C/c1ccc(F)cc1
remaining binding (cell-free assay, competition with immobilised ligand; 1 µM): 97%
